From ChEMBL document CHEMBL4266022, “Azaphilone Derivatives from the Fungus Coniella fragariae Inhibit NF-κB Activation and Reduce Tumor Cell Migration” (J Nat Prod, 2018)
pIC50: −log10 of the molar value. Active and inactive are the calls of the source. No cut-off for these calls is given here.

Assays:
[1] = tested on: MDA-MB-231; assay: Cytotoxicity against human MDA-MB-231 cells assessed as decrease in cell viability after 24 hrs by cellTiter-Glo reagent based assay; type: functional; conditions: MDA-MB-231, 24 h
In short: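 MDA-MB-231 cells (RPMI, 15% FCS, 37 °C, 5% CO2) seeded at 5600 cells/well in 384-well plates, cultured overnight, then treated 24 h. Viability by CellTiter-Glo luminescence. Positive control 5 μM staurosporine; 1% DMSO set as 100% viability.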

[2] = Inhibition of NF-kappaB in human MDA-MB-231 cells assessed as reduction in TNFalpha-induced NF-kappaB activation incubated with compound for 20 mins followed by TNFalpha stimulation measured after 2 hrs by luminescence assay
[3] = tested on: MDA-MB-231; assay: Inhibition of cell migration in human MDA-MB-231 cells at 5 uM after 24 hrs by wound-scratch assay; type: functional
In short: (§1)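 MDA-MB-231 cells seeded at 50 000 cells/well; scratch made after 24 h with automated wound maker. Compounds added, wound imaged every 2 h over 24 h by live-cell imager; migration into wound quantified.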

[4] = tested on: MDA-MB-231; assay: Inhibition of cell migration in human MDA-MB-231 cells at 10 uM after 24 hrs by wound-scratch assay; type: functional; conditions: MDA-MB-231, 24 h; in short: as §1
[5] = tested on: MDA-MB-231; assay: Anti-invasive activity in human MDA-MB-231 cells assessed as inhibition of cell invasion into surrounding extracellular matrix at 10 uM after 24 hrs; type: functional; conditions: MDA-MB-231, 24 h
In short: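 Spheroids formed from 3000 MDA-MB-231 cells/well with 0.25% matrigel in ultralow-attachment plates (centrifuged 10 min, 1000 rpm, 4 °C), 72 h formation. Embedded in matrigel:collagen R (1:1), polymerized 1 h at 37 °C. Invasion into matrix imaged daily over 3 days, quantified by image analysis.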

[6] = tested on: MDA-MB-231; assay: Cytotoxicity against human MDA-MB-231 cells assessed as decrease in cell viability at 5 uM after 24 hrs by cellTiter-Glo reagent based assay; type: functional
In short: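 MDA-MB-231 cells (RPMI, 15% FCS, 37 °C, 5% CO2) were seeded at 5600 cells/well, cultured overnight, then treated at 5 μM for 24 h. Viability was read by CellTiter-Glo luminescence and normalised to 1% DMSO as 100% viability.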

SMILES | pIC50 [1] | pIC50 [2] | inhibition [3] | inhibition at 10 µM [4] [%] | inhibition at 5 µM ([3]; MDA-MB-231, 24 h) [%] | inhibition at 10 µM [5] [%] | Activity [6] [%]
CCCCCC(CC(=O)[C@H]1C(=O)O[C@@]2(C)C(=O)C(C=O)=C3C=C(C)OC=C3[C@H]12)OC (some centres not stated) | 4.68 | < 4.00 |  |  |  |  | 
CCCCC[C@@H](CC(=O)C[C@H]1C2=COC(C)=CC2=C(C=O)C(=O)[C@]1(C)O)OC | 4.67 | 4.95 | inactive |  |  |  | 
CCCCC/C=C/C(=O)C[C@H]1C2=COC(C)=CC2=C(C=O)C(=O)[C@]1(C)O | 4.73 | 4.42 |  | 78 |  |  | 
CCCCCCCC(=O)[C@H]1C(=O)O[C@@]2(C)C(=O)C(C=O)=C3C=C(C)OC=C3[C@H]12 | 4.71 | < 4.00 |  |  |  |  | 
CCCCC/C=C/C(=O)[C@H]1C(=O)O[C@@]2(C)C(=O)C(C=O)=C3C=C(C)OC=C3[C@H]12 | 4.67 | 5.36 |  | 98 | 60 | 52 | 
CCCCC[C@@H](O)CC(=O)C[C@H]1C2=COC(C)=CC2=C(C=O)C(=O)[C@]1(C)O | < 4.00 | 4.15 | inactive |  |  |  | 
CCCCC[C@H](O)CC(=O)C[C@H]1C2=COC(C)=CC2=C(C=O)C(=O)[C@]1(C)O | 4.10 | 4.53 |  | 83 |  |  | 
CN[C@@H]1C[C@H]2O[C@@](C)([C@@H]1OC)n1c3ccccc3c3c4c(c5c6ccccc6n2c5c31)C(=O)NC4 [STAUROSPORINE] |  |  |  |  |  |  | 10.9
